{
  "source": "paper PMC7003992",
  "about": "(Journal of medicinal chemistry, 2019)",
  "key": {"NTR1 [1]": {"target": "T1, NTR1 (Homo sapiens, UniProt P30989)", "experiment": "β-Arrestin2-GFP NTR1 high content assay", "assay_type": "cell-based"}, "NTR1 [2]": {"target": "T1, NTR1", "conditions": "cited from earlier work"}, "NTR2 [3]": {"target": "T2, NTR2 (Homo sapiens, UniProt O95665)", "experiment": "[125I]-NT radioligand binding to cell membranes", "conditions": "[125I]-NT 0.02 nM"}, "mouse NTR": {"target": "mouse NTR (Mus musculus, UniProt O88319)", "sequence (O88319 whole entry)": "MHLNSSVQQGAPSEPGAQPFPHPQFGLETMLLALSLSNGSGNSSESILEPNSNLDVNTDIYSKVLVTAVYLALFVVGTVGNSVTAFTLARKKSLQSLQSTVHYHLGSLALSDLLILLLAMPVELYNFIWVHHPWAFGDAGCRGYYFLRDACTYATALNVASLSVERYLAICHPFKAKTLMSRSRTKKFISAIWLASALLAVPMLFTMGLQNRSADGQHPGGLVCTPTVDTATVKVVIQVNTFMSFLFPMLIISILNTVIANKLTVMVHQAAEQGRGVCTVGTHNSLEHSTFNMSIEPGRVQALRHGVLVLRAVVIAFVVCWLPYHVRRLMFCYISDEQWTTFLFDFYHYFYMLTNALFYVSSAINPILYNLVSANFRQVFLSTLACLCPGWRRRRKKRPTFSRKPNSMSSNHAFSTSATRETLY", "experiment": "[125I]-NT radioligand binding to cell membranes", "conditions": "[125I]-NT 0.02 nM"}, "[4]": {"tested_on": "dopamine transporter knockout (DAT−/−) mice", "experiment": "Open field locomotor activity in dopamine transporter knockout mice", "assay_type": "in vivo, mouse", "conditions": "2 hr post-treatment", "in_short": "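Male and female DAT KO mice on a C57BL/6J background, 12–24 wk, 18–30 g, age- and sex-matched, randomised, tested early in the light cycle. After 30 min open-field acclimation, dosed at 10 ml/kg i.p. (vehicle 4% DMSO in saline) or p.o. as HCl salt in distilled water (after 5 daily water-gavage habituations). Infrared beam-break horizontal distance in 5-min bins; total summed 30–150 min.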"}, "GPR55": {"target": "GPR55 (Homo sapiens, UniProt Q9Y2T6)", "sequence (Q9Y2T6 whole entry, species assumed)": "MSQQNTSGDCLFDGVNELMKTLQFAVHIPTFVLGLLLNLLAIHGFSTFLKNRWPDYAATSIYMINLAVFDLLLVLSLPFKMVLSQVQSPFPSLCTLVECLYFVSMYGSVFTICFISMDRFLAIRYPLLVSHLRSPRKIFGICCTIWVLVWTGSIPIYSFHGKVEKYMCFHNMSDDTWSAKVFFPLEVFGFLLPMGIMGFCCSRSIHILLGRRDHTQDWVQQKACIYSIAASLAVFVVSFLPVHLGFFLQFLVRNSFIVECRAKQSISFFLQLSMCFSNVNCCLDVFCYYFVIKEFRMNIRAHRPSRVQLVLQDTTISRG", "experiment": "GPCR cross reactivity, high-content assay format", "assay_type": "cell-based"}, "[5]": {"experiment": "Adverse effects in dosed animals", "assay_type": "in vivo", "conditions": "animals dosed in the DAT knockout mouse study"}, "NTR1 [6]": {"target": "T1, NTR1", "experiment": "[125I]-NT radioligand binding to cell membranes", "conditions": "[125I]-NT 0.02 nM, increasing concentrations of compound"}, "NTR2 [7]": {"target": "T2, NTR2", "experiment": "NTR2 counterscreen, same high-content β-arrestin format", "assay_type": "cell-based", "conditions": "high-content assay format"}, "GPR35": {"target": "GPR35 (Homo sapiens, UniProt Q9HC97)", "sequence (Q9HC97 whole entry, species assumed)": "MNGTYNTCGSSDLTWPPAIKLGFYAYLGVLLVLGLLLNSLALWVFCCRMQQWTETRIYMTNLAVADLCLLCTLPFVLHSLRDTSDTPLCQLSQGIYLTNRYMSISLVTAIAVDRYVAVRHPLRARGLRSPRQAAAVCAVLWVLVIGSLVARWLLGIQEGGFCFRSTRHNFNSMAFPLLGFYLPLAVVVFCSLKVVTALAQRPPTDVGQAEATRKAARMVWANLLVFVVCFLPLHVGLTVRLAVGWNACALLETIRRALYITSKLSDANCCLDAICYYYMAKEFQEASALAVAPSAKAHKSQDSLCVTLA", "experiment": "GPCR cross reactivity, high-content assay format", "assay_type": "cell-based"}, "NTR1 [8]": {"target": "T1, NTR1", "experiment": "Ca2+ flux assay", "assay_type": "cell-based"}, "K-opioid": {"target": "K-opioid (Homo sapiens, UniProt P41145)", "sequence (P41145 whole entry)": "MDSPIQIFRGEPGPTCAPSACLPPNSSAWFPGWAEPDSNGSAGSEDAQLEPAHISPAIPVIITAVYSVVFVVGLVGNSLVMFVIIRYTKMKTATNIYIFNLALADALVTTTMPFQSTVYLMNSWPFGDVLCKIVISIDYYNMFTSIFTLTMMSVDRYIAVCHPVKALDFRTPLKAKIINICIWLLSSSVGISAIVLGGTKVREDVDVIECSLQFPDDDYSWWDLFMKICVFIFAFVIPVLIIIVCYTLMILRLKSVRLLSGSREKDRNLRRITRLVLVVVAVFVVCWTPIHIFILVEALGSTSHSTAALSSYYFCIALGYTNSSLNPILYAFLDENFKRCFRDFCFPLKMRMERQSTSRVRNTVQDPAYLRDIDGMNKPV", "experiment": "GPCR cross reactivity, high-content assay format", "assay_type": "cell-based"}},
  "note": "Where two headings read alike, the source gives them in different places.",
  "data": [
    {"smiles": "COc1cc2nc(C3CC3)nc(C3CCN(c4ccccc4OC)CC3)c2cc1OC", "note": "[19a]", "values": [
      {"measurement": "EC50 (β-Arrestin2-GFP NTR1 potency)", "setting": "NTR1 [1]; relative to the EC100 (100 nM) of the NT(8–13) peptide control, average ± SEM (n=4 unless otherwise noted in parentheses)", "result": "not active"}
    ]},
    {"smiles": "COc1cc2nc(C3CC3)nc(N3CCN(c4ccccc4OC)CC3)c2cc1OC", "note": "[compound 7]", "values": [
      {"measurement": "activity in Ca2+ flux assay, compound alone", "setting": "NTR1 [2]", "result": "no activity"},
      {"measurement": "Emax", "setting": "NTR1 [1]", "result": 100, "unit": "%"}
    ]},
    {"smiles": "COc1ccccc1C1CCN(c2nc(C3(F)CC3)nc3ccc(N(C)CCO)cc23)CC1", "note": "[compound 18, 2-({2-(1-Fluoro-cyclopropyl)-4-[4-(2-methoxy-phenyl)-piperidin-1-yl]-quinazolin-6-yl}-methyl-amino)-ethanol]", "values": [
      {"measurement": "enhancement of neurotensin peptide binding", "setting": "NTR2 [3]", "result": "but not human NTR2"},
      {"measurement": "enhancement of neurotensin peptide binding", "setting": "mouse NTR", "result": "significant enhancement"},
      {"measurement": "effect on basal hyperlocomotion", "setting": "[4]; IP dosing, 12 mg/kg", "result": "attenuated hyperlocomotion"},
      {"measurement": "effect on basal hyperlocomotion", "setting": "[4]; PO dosing, 10, 30 or 100 mg/kg as the HCl salt", "result": "attenuated hyperlocomotion"},
      {"measurement": "effect on the potency of NT in the NTR1 high-content (β-arrestin2-GFP) assay", "setting": "NTR1 [1]; 18 (SBI-553) 0.5−356 nM", "result": "no effect"},
      {"measurement": "cross reactivity", "setting": "GPR55", "result": "no cross reactivity"},
      {"measurement": "adverse effects in dosed animals", "setting": "[5]", "result": "did not show any adverse effects"},
      {"measurement": "enhancement of neurotensin peptide binding", "setting": "NTR1 [6]", "result": "significant enhancement"},
      {"measurement": "cross reactivity", "setting": "NTR2 [7]", "result": "no cross reactivity"},
      {"measurement": "cross reactivity", "setting": "GPR35", "result": "no cross reactivity"},
      {"measurement": "activity in Ca2+ flux assay, compound alone", "setting": "NTR1 [8]; compound alone, without NT", "result": "no activity"},
      {"measurement": "shift of the NT EC50 in the Ca2+ flux assay", "setting": "NTR1 [8]; rightward shift in the presence of 2.15 μM compound", "result": "> 30", "unit": "fold"},
      {"measurement": "cross reactivity", "setting": "K-opioid", "result": "no cross reactivity"}
    ]}
  ]
}
